# T cruzi inh – inhibitors of intracellular T. cruzi growth, primary screen, luminescence, NIH3T3 host cells; T. cruzi beta-gal in NIH3T3, 90 h; inhibition, % (test concentration not listed); hit rate 1.4% among 300,000;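 active = mean inhibition across valid replicates above about 55%, limit read from the data; inconclusive = mean below that limit but half or more replicates reach it; inactive = mean below it, under half of replicates reach it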;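 also: signal also drops with host cell toxicity which is not excluded here; 0% = plate median of DMSO wells and 100% = zero luminescence signal; higher percent means less beta-gal luminescence so fewer parasites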
#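 Assay system: NIH/3T3 host cells with β-galactosidase reporter T. cruzi; input: 5,000 host fibroblasts per well; compound: single 50 nL compound addition per well in DMSO; timing: ≥90 h infection period, 3 h prior cell attachment; measured by: GalScreen β-gal luminescence, detergent lysis, 60 min; evaluation: percent inhibition of parasite-derived β-gal signal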
# Beta cell apopt – inhibitors of cytokine-induced beta cell apoptosis, primary screen, luminescence; INS-1E cytokine-induced death, ATP luminescence, 48 h; percent of positive-control rescue, neutral wells zero; protection from apoptosis, % (test concentration not listed); hit rate 0.8% among 300,000;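 active = Every replicate reaches about 75%, or at least half do and their mean reaches it too, limit read from the data; inconclusive = At least half of replicates reach the limit but their mean does not; inactive = Under half of replicates reach the limit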;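 also: 0% = cytokine-treated negative control wells and 100% = positive control rescue; higher means more ATP so stronger rescue from cytokine killing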
# Calb FLC – C. albicans growth inhibition with fluconazole, primary screen, CaCi-2 strain, Alamar Blue fluorescence; hit rate 0.57% among 300,000; growth inhibition, % (no concentration beside the values); C. albicans CaCi-2 + fluconazole, 48 h;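 active = growth inhibition above about 58% in most replicates, limit read from the data, passing the limit was not always enough; inconclusive = exactly half the replicates above a set limit; inactive = most replicates below a set limit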;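 also: all wells also contain fluconazole at 8 µg/ml as a sub-toxic cotreatment; 0% = median of DMSO wells and 100% = median of geldanamycin control wells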
# CSC inhib – cancer stem cell viability inhibitors, primary screen, luminescence; inhibition, % at 7.5 µM; hit rate 1.1% among 300,000; cancer stem cell-like cells viability; in the data active = inhibition above about 75%; inconclusive = no clear call, values can overlap the other calls; tested in HMLE shEcad cells
# HIF activator – HIF pathway transcriptional activators, primary screen, cell-based, U2OS HRE-luciferase, luminescence; U2OS HRE-luciferase reporter; normalized: DMSO 0%, desferrioxamine 100%; activation, % at 7.5 µM (by protocol); hit rate 0.32% among 300,000;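 active = mean activation of at least 10% of the iron chelator positive control signal, with at least half of replicates also reaching 10%; inconclusive = mean and replicate majority disagree about reaching 10%; inactive = mean and most replicates under 10%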
# PolyA inhibitor – polyadenylation inhibitors in yeast reporter cells, primary screen, luminescence, S. cerevisiae; S. cerevisiae SKY197-pL101 polyadenylation reporter, beta-gal luminescence; efflux-impaired pdr1/pdr3 knockout yeast; score 100 = 6 SD above DMSO; hit rate 0.02% among 300,000; activity score, % at 12 µM;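 active = lowest replicate activity score at least 50, where 100 means six control SD above control mean; inconclusive = lowest score under 50 but half or more replicates reach 50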;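 also: yeast exposed to compound for 9 h at 30 °C; higher score means more reporter readthrough which indicates perturbed polyadenylation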
# Starred values were filed as active, the others as inactive; u = inconclusive; x = not tested or not shown. Most compounds without a hit are left out; they make up all but 3.1% or so of the library.
SMILES,T cruzi inh,Beta cell apopt,Calb FLC,CSC inhib,HIF activator,PolyA inhibitor
COC(=O)C1=C(C)N(CC2CC2)C(=NCc2cccc(C(F)(F)F)c2)N[C@H]1c1ccccc1,x,-4.7,x,6.3,x,x
Cn1nnnc1Sc1ncnc2scc(-c3cccc4c3sc3ccccc34)c12,x,2.9,x,111.2*,x,x
CCc1cc(C(=O)N=Nc2c(O)[nH]c3c(Br)cc(Br)cc23)c2ccccc2n1,3.7,-3.6,-0.5,28.0,-0.3,3.1
Cc1ccc(Nc2nc(Cl)nc(NC(C)(C)C)n2)cc1,25.6,x,94.5*,8.9,-15.0,13.0
Cc1ccccc1-n1c(SCC(=O)N/N=C/c2c(C)nn(-c3ccccc3)c2C)nc2ccccc2c1=O,56.4*,17.5,1.7,27.9,-2.8,6.9
O=C(NCc1ccco1)c1cc(-c2cccs2)on1,2.5,6.0,-25.6,x,20.6*,-19.4
CC(C)c1onc(C(=O)N2CCN(c3ccccc3)CC2)c1[N+](=O)[O-],u,-9.9,0.8,-10.6,0.1,14.8
O=C(CCCCCCCCCCC(=O)NCc1cccnc1)NCc1cccnc1,-35.7,112.1*,5.5,71.7,-0.5,-2.9
CC1CCCCN1CC(O)COCCC12CC3CC(CC(C3)C1)C2 (stereo unspecified),47.0,11.4,30.1,69.2,-1.2,-12.5
O=C(CS(=O)(=O)c1ccccc1)Nc1ccc(N2CCOCC2)cc1,-17.6,-4.3,-0.4,3.4,19.9*,3.6
CC(=NCc1ccco1)c1c(C)[nH]n(-c2nc3ccccc3s2)c1=O,7.4,9.7,13.2,10.7,-1.2,-7.3
CCCSc1nsc(NC(=O)C(c2ccccc2)c2ccccc2)n1,25.6,4.8,-20.2,121.6*,-0.4,-15.0
O=c1ccn(Cc2ccccc2)cc1,-24.1,-4.5,12.6,-27.1,-0.1,-13.4
CC(C)(C)c1ccc(SCCc2ccccn2)cc1,-7.5,-5.5,-2.8,0.4,2.5,-6.8
CCCC(=O)Nc1nc(C)c(-c2csc(Nc3ccc(Cl)cc3)n2)s1,33.3,0.9,13.9,63.7,-3.3,24.5
CCC(O)C1CCN(C(=O)c2cc(COc3ccc4ncccc4c3)on2)CC1 (stereo unspecified),-21.2,105.8*,-5.5,-0.1,0.8,10.6
O=C(COc1ccccc1)NC(=S)Nc1cccc([N+](=O)[O-])c1,-17.7,x,-4.8,-20.4,-0.1,-12.0
O=C1NN(c2cccc(Br)c2)C(=O)/C1=C\c1ccc(O)cc1,10.8,-11.0,-12.0,108.2*,-0.3,-4.4
Cc1ccc(-n2c(N)c(C(=O)Nc3c(C)n(C)n(-c4ccccc4)c3=O)c3nc4ccccc4nc32)cc1,12.9,8.3,-1.7,-19.3,-1.3,15.2
O=C(CN1CCN(S(=O)(=O)N2CCOCC2)CC1)Nc1cc(Cl)ccc1Cl,-7.1,6.1,10.8,x,0.1,0.2
Cc1cc(C)c2sc(N(CCCN(C)C)C(=O)c3ccc(S(=O)(=O)N4CCCc5ccccc54)cc3)nc2c1,60.0*,x,2.3,100.9*,3.0,8.5
N=c1ccn(Cc2ccc(F)cc2)cc1,-21.4,-3.8,-9.2,-3.2,-0.4,-15.1
CS(=O)(=O)N1CCc2cc(-c3csc(NC(=O)C(c4ccccc4)c4ccccc4)n3)ccc21,60.8*,9.5,7.1,8.9,-0.4,8.5
CC1(C)c2[nH]c3ccccc3c2C[C@@H]2C(=O)N(Cc3ccccc3)C(=O)N21,-6.2,-3.9,4.6,-8.8,-0.1,20.4
C=CCNC1=C(Cl)C(=O)c2ccccc2C1=O,-12.9,97.4*,-18.4,43.5,0.1,-28.1
Cc1ccc(C(CNS(=O)(=O)c2cc(F)ccc2F)N2CCN(C)CC2)cc1 (stereo unspecified),-0.4,x,-8.0,x,0.3,6.5
O=C1/C(=C\c2ccc(O)c(O)c2)SC(=S)N1Cc1ccccc1,3.6,-1.2,18.2,104.5*,-49.7,-1.7
COc1cccc(/C=N/Nc2cc(-n3nc(C)cc3-c3ccccc3)ncn2)c1O,33.3,x,81.6*,x,51.8*,-39.0

# Screening results (PubChem BioAssay)
